“And” between values parts separate entries of the source, which are not always exact repeats. Equal values may be shown once.
Tests used:
KRAS^G12D-GppNHp [1] = target: T1, KRAS^G12D-GppNHp (Homo sapiens, UniProt P01116, G12D); experiment: Isothermal titration calorimetry; assay type: binding
Procedure, shortened: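 Test compound in the cell at 200 µM (1.25% DMSO); protein in the syringe at 2.0 mM, DMSO-matched. Run at 25 °C: 19 × 2 µl injections, 180 s apart; reference power 5 µcal/sec.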

KRAS^G12D-GppNHp [2] = target: T1, KRAS^G12D-GppNHp; experiment: Microscale thermophoresis; assay type: binding; details: selectivity panel
Procedure, shortened: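 To strip endogenous nucleotide, KRAS G12D (250 μM) in 25 mM HEPES, 100 mM NaCl, 20 mM EDTA and 1 mM GppNHp was shaken at 220 rpm, 30 °C, before MST.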

KRAS^G12D D38A = KRAS^G12D D38A (Homo sapiens, UniProt P01116, D38A/G12D); experiment: MST, D38A point mutant; assay type: binding; details: compared with KRAS^G12D
KRAS^G12D I36N = KRAS^G12D I36N (Homo sapiens, UniProt P01116, G12D/I36N); experiment: MST, I36N point mutant; assay type: binding; details: compared with KRAS^G12D
[3] = test system: Kras^lox/lox, Hras^−/−, Nras^−/− RERTn^ert/ert MEFs; experiment: Viability assay in mouse embryo fibroblasts; assay type: cell-based; details: Fibroblast, 48 h, read-out: IC50 (lethality)
Procedure, shortened: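 Cells trypsinised and seeded at 1,000/well in 384-well plates unless otherwise specified. After 16 h, 8- or 16-point dilution series (from 10 mM DMSO stocks) transferred at 1:5. At 48 h, Alamar blue added to 10% final; fluorescence read after 6 h (ex 535, em 590 nm). Triplicates; 37 °C, 5% CO2.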

[4] = test system: Kras^lox/lox, Hras^−/−, Nras^−/− RERTn^ert/ert MEFs; experiment: MEF cell number after treatment; assay type: cell-based, mouse; details: 6-well, 24 h treatment
Procedure, shortened: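 6-well format: 200,000 cells/well seeded 16 h beforehand. Medium replaced with medium containing test compound (from 10 mM DMSO stocks) at indicated concentrations. After 24 h, cells trypsinized and counted by Trypan Blue exclusion (Vi-Cell).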

HT-1080 cells = experiment: Caspase 3/7 activation assay; assay type: cell-based, human; details: 24 h; compared with staurosporine
Procedure, shortened: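 HT-1080 cells seeded at 1,000 cells/well in 384-well plates. After 16 h, test compound was added as a dilution series, made from 50 mM DMSO stocks and transferred into assay wells at 1:5 dilution.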

[5] = test system: HT-1080 cells (NRAS^Q61K); experiment: Lethality with PI3K and BRAF overexpression; assay type: cell-based, human; details: 24 h, 6-well format
Procedure, shortened: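 HT-1080 cells were retrovirally transduced using Phoenix-AMPHO supernatant, 0.45 µm filtered and added twice 4 h apart. After 48 h they were re-seeded under puromycin (2 μg/mL) for 6 d, and expression was checked by qPCR. Cells at 100,000/well in 6-well plates were treated 24 h, trypsinized, and viability read by Trypan blue exclusion (Vi-Cell).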

[6] = test system: T-ALL cells with wild-type NRAS; experiment: Viability of primary T-ALL patient samples; assay type: cell-based, human; details: 5 μM, 72 h, four patient samples
Procedure, shortened: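 Primary T-ALL lymphoblasts, 250,000 per well in 24-well plates, in triplicate. Treated with DMSO vehicle or test compound across 1 to 5 μM for 72 h. Viability by flow-based kit with counting beads, gating out GFP+ stromal cells and PI+ dead cells and particles.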

[7] = test system: MDA-MB-231 cell line (KRAS^G13D); experiment: Multicellular tumor spheroids; assay type: cell-based, human; details: low-adherence plates, 72 h
[8] = test system: pERK and pAKT in Hras^−/−; Nras^−/−; Kras^flox/flox MEFs; experiment: Western blots of mouse embryo fibroblasts; assay type: cell-based; details: treatment for 0.6 h, 1 h or 16 h, EGF stimulated
Procedure, shortened: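 MEFs seeded at 0.25 million/well in DMEM with Glutamax, 10% heat-inactivated FBS and P/S, grown to 80% confluence, then serum-starved 24 h. Serum-free treatment with 5 μM test compound for 35 min or 1 h, or 2 μM for 16 h, then EGF 10 ng/ml for 15 min. Quantified as (phospho/tubulin)/(total/tubulin), normalised to DMSO.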

[9] = test system: pERK and pAKT in BRAF-CAAX-containing MEFs; experiment: Western blots of mouse embryo fibroblasts; assay type: cell-based; details: compared with Kras MEFs
Procedure, shortened: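 MEFs seeded at 0.25 million/well in DMEM with Glutamax, 10% heat-inactivated FBS and P/S. Serum-starved 24 h, then given test compound in serum-free medium; EGF 10 ng/ml for 15 min where indicated. Band intensities background-subtracted; pERK and pAKT expressed as (phospho/tubulin)/(total/tubulin) and normalised to DMSO.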

[10] = test system: CRAF-bound RAS in BJeLR cells; experiment: Cell-based RAS pulldown; parameters: species or system human
Procedure, shortened: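 BJeLR cells seeded 16 h before use in DMEM with 10% FBS. Medium then replaced with serum-free medium containing the test compound or a reference inhibitor (from 10 mM DMSO stocks), 24 h. c-RAF bound to RAS proteins was determined by pulldown.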

RALA-GTP in BJeLR cells = experiment: RALA activation assay; assay type: cell-based, human
Procedure, shortened: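 BJeLR cells seeded 16 h before use in DMEM with 2% FBS, then given medium with test compound (from 10 mM DMSO stock) for 6 h. Cells washed twice with ice-cold 25 mM Tris, 100 mM NaCl, 1 mM TCEP, 5 mM MgCl2, 0.1% Tween-20 with protease inhibitor. RALA-GTP pulled down on beads, eluted in SDS buffer and blotted.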

[11] = Microsomal stability assay; assay type: in vitro ADME; details: mouse, over 120 minutes
Procedure, shortened: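 Liver microsomes incubated in 100 mM phosphate buffer, pH 7.4, supplemented with an NADPH-regenerating system (solutions A and B).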

wild-type mice = experiment: Toxicity and body weight in wild-type mice; assay type: in vivo, mouse; details: individual mice
[12] = test system: pAKT (S473), pERK1/2 and cleaved caspase-3 in KP^f/fC pancreatic tumors; experiment: KP^f/fC mouse pharmacodynamic study; assay type: in vivo; details: post- vs pre-treatment tumor samples
K mouse weights on study = assay type: in vivo; details: individual mice
[13] = KC mouse weights on study; assay type: in vivo; details: individual mice

With `NC1(C(=O)NCCCn2cc(-c3ccc(OC(F)(F)F)cc3)c3cc(CN4CCN(Cc5c(Cl)cccc5Cl)CC4)ccc32)CCNCC1` [compound 3144, 4-amino-N-(3-(5-((4-(2,6-dichlorobenzyl)piperazin-1-yl)methyl)-3-(4-(trifluoromethoxy)phenyl)-1H-indol-1-yl)propyl)piperidine-4-carboxamide] as the compound, how does the Kd (KRAS^G12D-GppNHp [1]) read?
Its Kd is 17.8 ± 4.5 µM.

And the “binding by MST” value (KRAS^G12D-GppNHp [2])?
Its value is “detected binding”.

And the “binding affinity to D38A mutant” value (KRAS^G12D D38A)?
The value was “reduced binding affinity”.

What about the “binding affinity to I36N mutant” value (KRAS^G12D I36N) of the same compound?
The value was “reduced binding affinity”.

And the IC50 [3]?
Its IC50 is 3.8 µM.

And the “concentrations not reducing the number of MEFs below the starting number” value [4]?
The value was “below 3 μM”.

What about the caspase activity (HT-1080 cells) of the same compound?
The caspase activity was “induced caspase activity to a similar level as staurosporine”.

What about the “lethality upon overexpression of activated alleles of PI3K and/or BRAF” value [5] of the same compound?
Its value is “reduced”.

And the effect on viability [6]?
The effect on viability was “no observable effect on viability”.

And the spheroid size [7]?
The spheroid size was “decreased in size in a dose-dependent manner”.

What about the “pERK and pAKT abundance” value [8] of the same compound?
The value was “moderately decreased”.

And the “pERK and pAKT abundance” value [9]?
The value was “more resistant”.

And the “CRAF-bound RAS” value [10]?
The value was “decreased”.

And the RALA-GTP (RALA-GTP in BJeLR cells)?
Its RALA-GTP is “decreased”.

And the “stability in liver microsomes” value [11]?
Its value is “relatively stable”.

What about the WT mouse weights (wild-type mice; day 1 on study) of the same compound?
The WT mouse weights was 21.36 and 20.39 and 22.08 and 23.6 and 25.

What about the WT mouse weights (wild-type mice; day 2 on study) of the same compound?
The WT mouse weights was 20 and 18.8 and 20.6 and 22.7 and 23.38.

And the WT mouse weights (wild-type mice; day 3 on study)?
The WT mouse weights was 20 and 18.4 and 20.1 and 21.87 and 22.16.

What about the WT mouse weights (wild-type mice; day 4 on study) of the same compound?
Its WT mouse weights is 20.77 and 17.4 and 19 and 21.08 and 23.

And the WT mouse weights (wild-type mice; day 5 on study)?
Its WT mouse weights is 20.78 and 17.27 and 18.6 and 21.4 and 22.18.

What about the “cleaved caspase-3 in tumor” value [12] of the same compound?
The value was “modest increase”.

And the “pAKT (S473) and pERK1/2 in tumor” value ([12]; 30 mg/kg IP once daily)?
The value was “decrease”.

And the K mouse weights (K mouse weights on study; day 1 on study)?
The K mouse weights was 19.1 and 14.5 and 22.9 and 26.1 and 18.5.

What about the K mouse weights (K mouse weights on study; day 2 on study) of the same compound?
Its K mouse weights is 18.4 and 14.1 and 21.6 and 24.7 and 17.4.

And the K mouse weights (K mouse weights on study; day 3 on study)?
Its K mouse weights is 18.6 and 14.2 and 20.7 and 23.6 and 17.

And the K mouse weights (K mouse weights on study; day 4 on study)?
Its K mouse weights is 17.5 and 14.2 and 20.1 and 23.27 and 17.7.

What about the K mouse weights (K mouse weights on study; day 5 on study) of the same compound?
The K mouse weights was 17.5 and 13.63 and 19.8 and 22.7 and 16.5.

And the KC mouse weights ([13]; day 1 on study)?
Its KC mouse weights is 33 and 30.5 and 30.7 and 33.5 and 35.8.

And the KC mouse weights ([13]; day 2 on study)?
The KC mouse weights was 32.2 and 28.1 and 27.8 and 33.5 and 34.5.

What about the KC mouse weights ([13]; day 3 on study) of the same compound?
The KC mouse weights was 29.9 and 24.84 and 32 and 26.86.

And the KC mouse weights ([13]; day 4 on study)?
The KC mouse weights was 28.8 and 23.6 and 30.5.

What about the KC mouse weights ([13]; day 5 on study) of the same compound?
Its KC mouse weights is 28.5 and 30.2.
